This is one part of a sample in which hits are shown more often than they occur.
CHOP UPR activ – activators of apoptotic CHOP UPR arm, primary screen, cell-based, CHO-CHOP luciferase reporter, luminescence, uHTS; UPR activation; percent of tunicamycin response over DMSO baseline; activation, % at 10 µM; 330,000 compounds, 0.34% hits;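 active = at 10 µM dose, activation of 40% or more, normalized to positive control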;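 also: 100% = tunicamycin at 10 µg/mL and 0% = DMSO alone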
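System: CHO-CHOP luciferase reporter cell line; amount: 500 cells/well; buffer or medium: F12 medium containing 10% fetal bovine serum; incubation: 6 h compound exposure at 37 °C after overnight seeding; measured by: luciferase luminescence after 10 min with Steady-Glo reagent; evaluation: % reporter activation, DMSO baseline versus tunicamycin full activation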
TLR9-MyD88 block – inhibitors of TLR9-MyD88 association in cells, primary screen, cell-based, CHO, BLA complementation, fluorescence; CCF4 FRET ratio; inhibition, % at 4.98 µM; 340,000 compounds, 0.21% hits;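 active = inhibition above the mean over all tested compounds plus 3 SD, cut at about 21% in these data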;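 also: 0% = DMSO only wells and 100% = clavulanate BLA inhibitor control wells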
TLR4 MyD88 comp – inhibitors of TLR4-MyD88 association in cells, primary screen, cell-based, HeLa CL3-4, BLA complementation, FRET ratio | Toll-like receptor 4 (Homo sapiens) + Myeloid differentiation primary response protein … | 200,000 compounds, 0.18% hits | HeLa CL3-4 TLR4/MyD88 BLA complementation | inhibition, % at 8.4 µM; in the data active = inhibition above about 25%;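 also: 0% = vehicle and 100% = reference inhibitor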
XBP1 UPR activ – activators of adaptive XBP1 UPR arm, primary screen, cell-based, CHO-XBP1 luciferase reporter, luminescence, uHTS; 330,000 compounds, 0.33% hits; activation, % at 20 µM; IRE1-XBP1 UPR activation; percent of tunicamycin response, DMSO as zero;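 active = versus positive control, 20 µM dose yields 30% or more activation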;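 also: 100% = tunicamycin at 10 µg/mL and 0% = DMSO only wells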
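Material – CHO cell line with stable XBP1 luciferase reporter · Buffer or medium – F12 plus 10% FBS · Compound – single point, 20 µM final compound, 1% DMSO · Schedule – 16-18 h cell attachment at 37 °C, then 6 h compound exposure · Signal – Steady-Glo luminescence read · Benchmarks – high control tunicamycin 10 µg/mL final, low control DMSO vehicle only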
NOD2 RIPK2 PPI – NOD2-RIPK2 binding disruptors in cells, primary screen, fluorescence, CHO cells, BLA complementation | 360,000 compounds, 0.38% hits | Receptor-interacting serine/threonine-protein kinase 2 (Homo sapiens), O43353 | CCF4 ratio | inhibition, % at 4.98 µM; in the data active = inhibition above about 21%;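 also: 0% = vehicle only and 100% = reference blocker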
CHOP inh – inhibitors of CHOP promoter induction, primary screen, cell-based, unfolded protein response, luciferase reporter. CHO-K1 CHOP-promoter luciferase, tunicamycin-induced, 15-18 h. inhibition, % at 10 µM. 220,000 compounds, 3.8% hits;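 active = compounds that reduced the stress-induced luciferase reporter signal by more than about 70% of percent inhibition, limit read from the data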;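 also: 0% = tunicamycin plus vehicle and 100% = wells without tunicamycin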
The depositor's hits bear a star; x = no result given; ! = a repeat was not active.

SMILES	CHOP UPR activ	TLR9-MyD88 block	TLR4 MyD88 comp	XBP1 UPR activ	NOD2 RIPK2 PPI	CHOP inh
COC(=O)c1ccc2[nH]c3cccc(/C(=C/c4ccccc4)c4ccccc4)c3c2c1	3.1	1.2	x	92.5*	-6.5	x
Cc1nnc(NC(=O)CSc2nc3c(c(=O)n2CCc2ccccc2)SC(C)C3)s1 (stereo not given)	-1.4	6.0	6.7	8.2	1.5	92.7*
O=C(Cc1ccccc1F)Nc1nc(-c2cccnc2)cs1	3.1	4.2	8.3	1.2	10.3	80.6*
O=C1Nc2ccccc2-c2nnnn2C1N1CCC(Cc2ccccc2)CC1 (stereo not given)	x	x	x	x	-8.7	x
CC(NS(=O)(=O)c1ccc(Br)cc1F)[C@H](O)c1ccccc1 (stereo not given in full)	x	-1.5	x	x	-5.0	x
COc1ccc(N2CC(O)=C(c3nc(-c4ccc(Cl)cc4)cs3)C2=N)cc1	18.5	3.1	-6.9	85.2*	-14.2	13.2
CC/C(=N/NC(=O)CNc1ccc(Cl)cc1C)c1ccccc1	-0.7	-3.0	-1.2	-1.3	-12.7	70.3*
CC(C)(C)n1nnnc1C(c1ccc(F)cc1)N(Cc1ccc(F)cc1)Cc1ccco1 (stereo not given)	12.0	-8.7	-13.3	2.7	-11.5	48.6
CCC(Oc1cc(Cl)ccc1Cl)C(=O)NN1C(=O)C2C3CCC(C3=C(C)C)C2C1=O (stereo not given)	-1.3	-10.3	8.1	-1.1	16.0	86.7*
COc1cc2c3c(c1)-c1c(sn(-c4cc(OC)ccc4OC)c1=S)C(C)(C)N3C(=O)C2=O	1.6	-5.1	10.8	0.8	-3.0	2.1
Cc1ccc(Cl)cc1N1CCN(C(=O)c2cc3c(=O)n(C)c4ccccc4c3n2C)CC1	5.9	14.2	-11.1	8.0	-4.0	88.4*
O=c1[nH]c(=S)[nH]c2c1[C@H](CCc1cccc(Cl)c1)O[C@H](C1CCCC1)C2	x	x	x	x	-14.1	x
CC1=C(C)C(=O)C(CCCCC#CCCCC#CCO)=C(C)C1=O	0.1	-0.8	8.2	-8.9	-4.5	73.3*!
COc1ccccc1N1C(=NC(=O)CCC2CCCC2)SC2CS(=O)(=O)CC21 (stereo not given)	-0.1	2.3	x	-3.1	-11.1	x
CCOc1nc(Nc2ccc(OC)c(Cl)c2)nc(OCC)n1	-1.8	-9.0	-5.5	-0.5	-0.1	83.0*
Cc1cccc(OCC(=O)Nc2nnc(-c3ccco3)s2)c1	-1.9	-4.1	-0.7	-0.1	-0.5	35.3
Cc1c(Cl)cnc(NC(=O)COC(=O)c2cccc(S(=O)(=O)N3CCOCC3)c2)c1Cl	x	-3.8	x	x	-4.5	x
CCCNC(=O)C1(C)CCN(C(=O)C(c2ccccc2)c2ccccc2)C1 (stereo not given)	x	x	x	x	-7.7	x
CCOC(=O)N1CCN(C(=O)C[C@@H]2C[C@@]3(C(=O)OCC)CCC=C3N(Cc3cccc4ccccc34)C2=O)CC1	x	x	x	x	4.9	x
CC(C)(CN1CCCCC1)NS(=O)(=O)c1ccc(Cl)cc1	-0.7	-2.0	2.1	-1.6	-6.3	24.2
CC(=O)Nc1ccc(C(=O)OCc2ccc(Cl)c(Cl)c2)cc1	1.7	0.7	-1.8	0.4	2.7	7.7
CC1CC(=O)Nc2ccccc2N1C(=O)CN1CCN(c2ccccc2)CC1 (stereo not given)	0.5	3.8	1.4	1.6	10.8	80.1*
N#C/C(=C(/O)CN1CCN(c2ccccc2F)CC1)c1nc(-c2ccc(Cl)cc2)cs1	-0.9	-4.6	6.7	8.2	-16.4	82.5*
CC1(C)Cc2c(cnn2-c2ccccc2)-c2c1c1ccccc1n2CC(O)CCl (stereo not given)	1.5	-0.6	-11.6	-3.3	5.9	94.0*
C=CCn1c(-c2csc(-c3ccc(Cl)cc3)n2)n[nH]c1=S	-1.2	0.8	8.0	3.0	-2.2	71.8*
Cc1ccc(CNC(=O)Cc2csc(Nc3nc(=S)[nH]c4ccccc34)n2)cc1	1.7	x	-6.3	0.3	x	28.8

From PubChem
